ChEMBL document CHEMBL2163193, “Meroterpenoid and diphenyl ether derivatives from Penicillium sp. MA-37, a fungus isolated from marine mangrove rhizospheric soil” (J Nat Prod, 2012)
≈ marks a conversion by molar mass, not a printed value.

How the values were obtained:
[1] = Toxicity against brine shrimp; type: organism-based; settings: artemia, in vivo; read-out: LD50 (the source's name)
Summary of the method: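 Brine shrimp lethality follows a literature procedure, with DMSO as the negative control and colchicine as the positive control. Lethality is expressed as LD50 in μM.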

[2] = test system: Escherichia coli; assay: Antimicrobial activity against Escherichia coli by broth microdilution method; type: functional
Summary of the method: (§1)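 Broth microdilution run per a cited literature method, with chloromycetin as the positive control. The read-out is the MIC in μg/mL.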

[3] = test system: Micrococcus luteus; assay: Antimicrobial activity against Micrococcus luteus by broth microdilution method; type: functional; summary of the method: as §1

Question: With C=C(C)/C=C/c1ccc2c(c1OC)C(=O)OCc1cc(C)cc(O)c1O2 as the compound, how does the LC50 [1] read?
Answer: 136 µM

Question: For CC(=O)OCc1cc(C)cc(O)c1Oc1ccc(CC=C(C)C)c(O)c1C(=O)O, which MIC [2] is on record?
Answer: 16 µg/mL (≈ 40 µM)

Question: And the MIC [3]?
Answer: 64 µg/mL (≈ 160 µM)

Question: Which results are given for COc1c(C(CC(C)C)OC)ccc(Oc2c(O)cc(C)cc2CO)c1C(=O)O (stereo unspecified)?
Answer: MIC [2]: 32 µg/mL (≈ 79.1 µM); MIC [3]: 256 µg/mL (≈ 633 µM)

Question: For COc1c(/C=C/C(C)(C)OC)ccc2c1C(=O)OCc1cc(C)cc(O)c1O2, which LC50 [1] is on record?
Answer: 72.6 µM

Question: For COC(=O)[C@]12C(=O)[C@H](C)O[C@@H]3OC(=O)[C@](C)(C[C@H]4[C@]5(CO5)C5=CC(=O)OC(C)(C)C5=CC[C@@]41C)[C@@H]32 [BERKELEYACETAL B], which LC50 [1] is on record?
Answer: 160 µM

Question: For O=C(N[C@H](CO)[C@H](O)c1ccc([N+](=O)[O-])cc1)C(Cl)Cl [CHLORAMPHENICOL], which MIC [2] is on record?
Answer: 4 µg/mL (≈ 12.4 µM)

Question: What about the MIC [3] of the same compound?
Answer: 4 µg/mL (≈ 12.4 µM)

Question: For COc1cc2c(c(OC)c1OC)-c1ccc(OC)c(=O)cc1[C@@H](NC(C)=O)CC2 [COLCHICINE], which LC50 [1] is on record?
Answer: 71.1 µM

Question: Which LC50 [1] does the source give for COc1c([C@@H](O)CC(C)C)ccc2c1C(=O)OCc1cc(C)cc(O)c1O2 [PENICILLIDE] here?
Answer: 158 µM
